In assay [1] the target is T1, Retinoic acid receptor RXR-alpha (Homo sapiens, UniProt P19793).
T1 sequence (P19793 whole entry): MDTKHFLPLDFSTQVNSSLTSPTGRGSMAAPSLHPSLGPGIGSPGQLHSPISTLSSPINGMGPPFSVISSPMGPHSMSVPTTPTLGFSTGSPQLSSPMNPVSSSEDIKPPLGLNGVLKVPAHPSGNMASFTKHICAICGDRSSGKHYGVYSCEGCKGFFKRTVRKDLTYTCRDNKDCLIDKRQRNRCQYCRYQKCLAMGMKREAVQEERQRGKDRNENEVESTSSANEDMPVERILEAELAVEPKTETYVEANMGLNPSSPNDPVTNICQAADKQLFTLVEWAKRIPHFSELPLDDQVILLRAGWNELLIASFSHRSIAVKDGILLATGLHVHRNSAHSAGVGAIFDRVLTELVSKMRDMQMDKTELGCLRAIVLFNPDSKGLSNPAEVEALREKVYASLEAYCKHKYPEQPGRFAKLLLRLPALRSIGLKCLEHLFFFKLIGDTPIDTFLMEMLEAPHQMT
Kind of assay: Displacement of [3H]-9-cis-RA from human GST-tagged N-terminal truncated RXRalpha after 1 hr by liquid scintillation counting. The method, boiled down:
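GST-tagged human RXRα-LBD (223–462) preincubated with unlabeled 9-cis-RA or test compound at varied concentrations in binding buffer (0.15 M KCl, 10 mM Tris·HCl pH 7.4, 8% glycerol, 0.5% CHAPS), 4°C, 1 h; [3H]-9-cis-RA then added to 7.5 nM final, overnight at 4°C. Receptor captured on glutathione sepharose beads; bound radioligand counted by liquid scintillation.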

The target in assay [2] is T2, Retinoic acid receptor RXR-alpha (Homo sapiens) (UniProt P19793).
T2 sequence (whole entry): T1 sequence (P19793 whole entry)
Briefly: Antagonist activity at RXRalpha (unknown origin) expressed in HCT116 cells assessed as inhibition of 9-cis-RA-induced galactosidase activity after 12 hrs by gal4 reporter gene assay. It is filed as cell-based. To be noted: HCT-116, in the assay text read “luciferase activity” for “galactosidase activity”. The method, boiled down: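 GAL4-RXRα-LBD transactivation in HCT-116 cells: cells transfected for 24 hr with pG5 luciferase reporter (50 ng/well) plus pGAL4-RXRα-LBD vector (50 ng/well), then exposed to 9-cis-RA (10^-7 M) together with varied compound concentrations for 12 hr. Luciferase read by dual-luciferase assay. Cells grown in DMEM with 10% FBS, 37°C, 5% CO2.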
A general note: In a reporter assay the amount or activity of a reporter protein is the signal.

Assay [3] concerns the target T2, Retinoic acid receptor RXR-alpha (Homo sapiens). Briefly: Inhibition of RXRalpha in human HepG2 cells assessed as inhibition of TNFalpha-induced Akt phosphorylation. It is filed as cell-based.
The target is the same in assay [4]. Briefly: Inhibition of RXRalpha in human HCT116 cells assessed as inhibition of TNFalpha-induced Akt phosphorylation. It is filed as cell-based. To be noted: HCT-116.
Assay [5] has the same target. Kind of assay: Inhibition of RXRalpha in human A549 cells assessed as inhibition of TNFalpha-induced Akt phosphorylation at 30 uM incubated for 1 hr prior to TNFalpha-induction measured after 30 mins by Western blot analysis. It is filed as cell-based. The gist of the method: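 A549 cells (DMEM, 10% FBS) pretreated 1 hr with 30 μM compound, then TNFα (10 ng/mL) for 30 min. Phospho-AKT (1:1000) and total AKT (1:1000) immunoblotted after 10% SDS-PAGE, with ECL detection.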

Assay [6] deals with ZR-75-1. Briefly: Induction of apoptosis in human ZR75-1 cells assessed as PARP cleavage at 30 uM after 6 hrs by Western blot analysis. It is filed as functional, cell-based. The method, boiled down: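 ZR-75-1 cells (RPMI1640, 10% FBS) treated with vehicle or 30 μM compound for 6 hr. Lysates run on 10% SDS-PAGE, blotted to PVDF and probed with anti-PARP (1:3000) for cleavage, ECL detection.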
(In general: Immunoblotting shows a protein as a band on a membrane.)

Assay [7] concerns the target T1, Retinoic acid receptor RXR-alpha. Kind of assay: Displacement of [3H]-9-cis-RA from RXRalpha (unknown origin) by liquid scintillation counting.
Another assay relates to HCT-116. Kind of assay: Induction of apoptosis in human HCT116 cells assessed as increase in TNFalpha-induced PARP cleavage at 40 uM after 4 hrs by Western blot analysis. It is filed as functional, cell-based.
Assay [8] deals with ZR-75-1. Briefly: Cytotoxicity against human ZR75-1 cells after 24 hrs by MTT assay. It is filed as functional, cell-based. The gist of the method: (§1)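 Cells in RPMI1640 with 10% FBS (37°C, 5% CO2) treated with various concentrations for 24 hr in 96-well format. MTT at 2 mg/mL added for 4 hr at 37°C, formazan dissolved in DMSO, absorbance read at 570 nm for viability.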
(Tetrazolium assays rely on reduction of a dye to a coloured formazan, in cell work by metabolically active cells.)

A further assay concerns PC-3. Briefly: Cytotoxicity against human PC3 cells after 24 hrs by MTT assay. It is filed as functional, cell-based. The method, boiled down:
as §1

A further assay concerns HeLa. Kind of assay: Decrease in TNFalpha-induced Akt phosphorylation in RXRalpha-knockdown human HeLa cells at 20 uM incubated for 1 hr prior to TNFalpha-induction measured after 30 mins by Western blot analysis. It is filed as functional, cell-based.

pIC50: −log10 of the molar value. Calls of active or inactive are those of the source. The rule behind the calls is not given here.

`CC1=C(CC(=O)O)c2cc(F)ccc2/C1=C\c1ccc(C#N)cc1` showed a pIC50 in assay [1] of at most 4.00.
In the case of `CC1=C(CC(=O)O)c2cc(C)ccc2/C1=C\c1ccc(C(C)C)cc1`, the pIC50 in assay [1] is at most 4.00.
For the compound `COc1ccc2c(c1)C(CC(=O)O)=C(C)/C2=C/c1ccc(C(C)C)cc1`, the pIC50 in assay [1] was at most 4.00.
For the compound `CC1=C(CC(=O)O)c2cc(F)ccc2/C1=C\c1ccc(C(C)C)cc1`, the inhibition result in [2] is “Dose-dependent effect”. Moreover, the inhibition result in assay [3], in assay [4] and in assay [5] was “Active” throughout. In addition, the outcome with ZR-75-1 [6] and in the assay with HCT-116 was Active. Further, in [7], the pIC50 is 5.62.
With `CC1=C(CC(=O)O)c2cc(Cl)ccc2/C1=C\c1ccc(C(C)C)cc1`, in [1], the pIC50 was at most 4.00.
In assay [1], `CC1=C(CC(=O)O)c2cc(C(C)C)ccc2/C1=C\c1ccc(C(C)C)cc1` showed a negative-log IC50 (pIC50) of at most 4.00.
Consider `CC1=C(CC(N)=O)c2cc(F)ccc2/C1=C/c1ccc(C(C)C)cc1`, for which, in assay [1], the negative logarithm of the IC50 (pIC50) is at most 4.00.
Compound `CC1=C(CC(=O)O)c2cc(F)ccc2/C1=C\c1cccc(C(F)(F)F)c1` had a pIC50 in assay [1] of 5.08.
`CC1=C(CC(N)=O)c2cc(F)ccc2/C1=C\c1ccc(C(C)C)cc1` had a pIC50 in [1] of at most 4.00.
`CC1=C(CC(=O)O)c2cc(F)ccc2/C1=C\c1ccc(N(C)C)cc1` gave a pIC50 in assay [1] of at most 4.00.
Compound `CC1=C(CC(=O)O)c2cc(F)ccc2/C1=C\c1cccc(C#N)c1` gave a pIC50 in [1] of at most 4.00.
As to `CC1=C(CC(=O)O)c2cc(F)ccc2/C1=C\c1ccc(C(C)(C)C)cc1`, in assay [1], the negative-log IC50 (pIC50) is at most 4.00.
With `CC1=C(CC(=O)O)c2cc(F)ccc2/C1=C\c1ccc([S+](C)[O-])cc1` (stereo unspecified), the outcome in the assay on ZR-75-1 [6] and with HCT-116 was Active. This compound also gave a pIC50 in [7] of 4.08.
In turn, `CC(=O)Nc1ccc(/C=C2/C(C)=C(CC(=O)O)c3cc(F)ccc32)cc1` had a pIC50 in assay [1] of at most 4.00.
For the compound `CC1=C(CCC#N)c2cc(F)ccc2/C1=C\c1ccc(C(C)C)cc1`, the negative-log IC50 (pIC50) in assay [1] is at most 4.00.
With `COc1ccc(/C=C2/C(C)=C(CC(=O)O)c3cc(F)ccc32)cc1`, in assay [1], the pIC50 is at most 4.00.
In [1], `CC1=C(CCC(=O)O)c2cc(F)ccc2/C1=C\c1ccc(C(C)C)cc1` had a pIC50 of 5.24.
For `CC1=C(CC(=O)O)c2cc(F)ccc2/C1=C\c1ccc(C(F)(F)F)cc1`, in assay [1], the negative logarithm of the IC50 (pIC50) was 5.33.
The compound `CC(C)CC1=C(CC(=O)O)c2cc(F)ccc2/C1=C\c1ccc(C(C)C)cc1` gave a pIC50 in assay [1] of 5.50.
`CC1=C(CC(=O)O)c2ccccc2/C1=C\c1ccc(C(C)C)cc1` showed a negative logarithm of the IC50 (pIC50) in assay [1] of at most 4.00.
As to `CCc1ccc2c(c1)C(CC(=O)O)=C(C)/C2=C/c1ccc(C(C)C)cc1`, the negative logarithm of the IC50 (pIC50) in assay [1] is at most 4.00.
Same read-out and setting: in the case of `COc1cccc(/C=C2/C(C)=C(CC(=O)O)c3cc(F)ccc32)c1` it was at most 4.00; in that of `CCOc1ccc2c(c1)C(CC(=O)O)=C(C)/C2=C/c1ccc(C(C)C)cc1`, 5.51; in that of `CC1=C(CC(=O)O)c2cc(F)ccc2/C1=C\c1ccccc1`, 4.97.
On to `CC(C)c1ccc(/C=C2\C=C(CC(=O)O)c3cc(F)ccc32)cc1`, for which the Activity entry with ZR-75-1 [8] and with PC-3 was “Dose-dependent effect” in each case. In addition, the outcome in the assay on ZR-75-1 [6] and in the assay with HCT-116 was Active. In the assay on HeLa, the result was inactive. The compound also gave a pIC50 in [1] of 5.80.
With `CC1=C(CC(=O)O)c2cc(F)ccc2/C1=C\c1ccc(-c2ccccn2)cc1`, the negative-log IC50 (pIC50) in [1] is at most 4.00.
Still for that read-out and setting: in the case of `CCOc1ccc(/C=C2/C(C)=C(CC(=O)O)c3cc(F)ccc32)cc1` it was at most 4.00.
Turning to `CCC1=C(CC(=O)O)c2cc(F)ccc2/C1=C\c1ccc(C(C)C)cc1`, the pIC50 in assay [1] is 5.20.

The term pIC50 denotes −log10 of the IC50, conventionally taken in molar units.

For the origin of these results see ChEMBL document CHEMBL2331313, “Synthesis and SAR study of modulators inhibiting tRXRα-dependent AKT activation” (Eur J Med Chem, 2013).
